Source: ChEMBL document CHEMBL1149072, “Cytotoxic constituents of Baccharis gaudichaudiana” (1994)
Converted amounts (≈) assume the structure as drawn.

Assays:
Assay type in all cases: functional
[1] = Cytotoxicity against human BC1 cells; conditions: read-out: ED50 (the source's name)
Summary of the method: (§1)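 These human cancer cell lines were established from primary tumors at the authors' institution. Cytotoxicity was assessed in 96-well microtiter plates by a previously described protocol and expressed as ED50 in µg/ml.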

Col2 = test: Cytotoxicity against human Col2 cells; conditions: read-out: ED50 (the source's name); summary of the method: as §1
HT-1080 = test: Cytotoxicity against human HT1080 cells; conditions: read-out: ED50 (the source's name)
Summary of the method: (§2)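 The cell lines came from ATCC. Cytotoxicity was run in 96-well microtiter plates by a previously described method and reported as ED50 in µg/ml.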

KB = test: Cytotoxicity against human KB cells; conditions: read-out: ED50 (the source's name); summary of the method: as §2
[2] = Cytotoxicity against human KBV1 cells; conditions: KB-V1, read-out: ED50 (the source's name)
Summary of the method: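 The KB-V1 line is multidrug resistant. It was derived from KB cells by extended exposure to sublethal vinblastine. It was tested in 96-well microtiter plates by a previously described method, with ED50 in µg/ml as the read-out.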

Lu1 = test: Cytotoxicity against human Lu1 cells; conditions: read-out: ED50 (the source's name); summary of the method: as §1
SK-MEL-2 = test: Cytotoxicity against human SK-MEL-2 cells; conditions: read-out: ED50 (the source's name)
P388 = test: Cytotoxicity against mouse P388 cells; conditions: read-out: ED50 (the source's name); summary of the method: as §2

SMILES	EC50 [1]	EC50 (Col2)	EC50 (HT-1080)	EC50 (KB)	EC50 [2]	EC50 (Lu1)	EC50 (SK-MEL-2)	EC50 (P388)
C[C@H]1CC=C2C(CO)(CO)CCC[C@]2(C)C1CC[C@@H](CCO)COC(=O)/C=C/c1ccc(O)cc1 (stereo partly drawn) [GUADICHAUDOL C]	19 µg/mL (≈ 39 µM)	19.3 µg/mL (≈ 39.7 µM)	12.4 µg/mL (≈ 25.5 µM)	> 20 µg/mL	4.7 µg/mL (≈ 9.66 µM)	13.1 µg/mL (≈ 26.9 µM)	11.2 µg/mL (≈ 23 µM)	2.4 µg/mL (≈ 4.93 µM)
C=C1CC[C@@H]2[C@H]([C@H]3[C@H]1CC[C@]3(C)O)C2(C)C [SPATHULENOL]	> 20 µg/mL	> 20 µg/mL	> 20 µg/mL	> 20 µg/mL	> 20 µg/mL	> 20 µg/mL	6.3 µg/mL (≈ 28.6 µM)	> 20 µg/mL
C[C@@H]1CC[C@@]23COC(=O)[C@H]2C[C@@H](O)C=C3[C@@]1(C)CCc1ccoc1 [GUADICHAUDONE]	> 20 µg/mL	> 20 µg/mL	> 20 µg/mL	> 20 µg/mL	> 20 µg/mL	> 20 µg/mL	> 20 µg/mL	11.7 µg/mL (≈ 35.4 µM)
CC(=O)O[C@@H]1C=C2C(=O)OC[C@]23CC[C@@H](C)[C@](C)(CCC2=CC(=O)OC2)C3C1 (stereo partly drawn) [ARTICULIN ACETATE]	> 20 µg/mL	> 20 µg/mL	> 20 µg/mL	> 20 µg/mL	> 20 µg/mL	> 20 µg/mL	> 20 µg/mL	1.7 µg/mL
O=c1cc(-c2ccc(O)cc2)oc2cc(O)cc(O)c12 [APIGENIN]	> 20 µg/mL	19.3 µg/mL (≈ 71.4 µM)	12.2 µg/mL (≈ 45.1 µM)	> 20 µg/mL	16.8 µg/mL (≈ 62.2 µM)	14 µg/mL (≈ 51.8 µM)	13.6 µg/mL (≈ 50.3 µM)	12.2 µg/mL (≈ 45.1 µM)
COc1c(O)cc2oc(-c3ccc(O)cc3)cc(=O)c2c1O [HISPIDULIN]	19 µg/mL (≈ 63.3 µM)	> 20 µg/mL	5.2 µg/mL (≈ 17.3 µM)	5.6 µg/mL (≈ 18.7 µM)	2.8 µg/mL (≈ 9.33 µM)	17.6 µg/mL (≈ 58.6 µM)	11.5 µg/mL (≈ 38.3 µM)	0.8 µg/mL (≈ 2.66 µM)
